Experimental data published in the EternaBench riboswitch data.

System: MS2 coat protein
Assay: apparent Kd, MS2 coat protein; higher = weaker binding; RNA-MaP array; FMN 200 µM where present
Procedure, shortened: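 Stalled E. coli RNA polymerase transcribed the designs on Illumina sequencing-chip clusters. SNAP-549-labelled MS2 coat protein was titrated from 0.7 or 1.5 nM, doubling to 3 µM, without and then with constant ligand, in 100 mM Tris-HCl pH 7.5, 80 mM KCl, 4 mM MgCl2, BSA, DTT, yeast tRNA and Tween-20. Per-cluster binding curves were fitted to green signal normalised to red-channel RNA signal and control-cluster median Fmax. The apparent Kd is the median of the filtered fits.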

[1] = designed as: ON switch for flavin mononucleotide, no ligand
[2] = ligand present: flavin mononucleotide, designed as: ON switch for flavin mononucleotide
[3] = designed as: OFF switch for flavin mononucleotide, no ligand
[4] = ligand present: flavin mononucleotide, designed as: OFF switch for flavin mononucleotide

## GUCGGAAACGACAAAAGUAUGGAUCCAGAAGGCAUGACACAUGAGGAUCACCCAUGUCUAAGACAUGAGGAUAUGGAUCCAUAC
[1]
  apparent Kd: 5.24 nM
[2]
  apparent Kd: 3.67 nM

## GUCGGAAACGACAAGUAGCAAUCGGAGGAUAUUCAUGAAAACAUGAGGAUCACCCAUGUAAAUUGGGAGAAGGCCGAUUGCUAC
[1]
  apparent Kd: 91.6 nM
[2]
  apparent Kd: 8.48 nM

## GUCGGAAACGACAAUGAUAGGACUGAGGAUAUACAUAAGUUUGUCCAUACAUGAGGAUCACCCAUGUAGAAGGCAGUCCUAUCU
[3]
  apparent Kd: 6.33 nM
[4]
  apparent Kd: 15.9 nM

## GUCGGAAACGACAAUGAUAGGACUGAGGAUAUACGUAAUAUUAUCCAUACAUGAGGAUCACCCAUGUAGAAGGCAGUCCUAUCU
[3]
  apparent Kd: 5.85 nM
[4]
  apparent Kd: 6.02 nM

## GUCGUGUGAGGAUAUGAUUAAUAGACGGGAUUGCGACUGCAUCAGAAGGCACAUGAGGAUCACCCAUGUAUGAA
[3]
  apparent Kd: 19.4 nM
[4]
  apparent Kd: 63.5 nM

## GUCUCAGCUGAGGAUAUAUUCUCCCUUGAGGGAAUAGAAGGCAGUACAUGAGGAUCACCCAUGUGGUUCGUUUG
[3]
  apparent Kd: 122 nM
[4]
  apparent Kd: 327 nM

## GUCUCCGCUCGAGGAUAUAGCUGCAUGUAGUGUCCUGAGGCACAUGAGGAUCACCCAUGUGUAGGCUAGAAGGCGACGGACACU
[4]
  apparent Kd: 29.2 nM

## GUGAAACAUGAGGAUCACCCAUGUGAGGAUAUGUUUUAGUACUGCUGACAGUACAUCUAUAGAAGGCACAAUGG
[3]
  apparent Kd: 34.8 nM
[4]
  apparent Kd: 54.8 nM

## GUGAACAUGAGGAUCACCCAUGUAGCUCACUGCCAGUGGCUACAGGAUAUAGCACCUCGAGGGUGCUAGAAGGGUGGCCUAGAA
[1]
  apparent Kd: 62.9 nM
[2]
  apparent Kd: 16.8 nM

## GUGAGGUAAGGAUAUAGGAGAAAAGAUAAGGUAUGAGAGUUCUAGAAGGUACAUGAGGAUCACCCAUGUUAGGG
[3]
  apparent Kd: 224 nM
[4]
  apparent Kd: 193 nM

## GUGAGGUCAGGAUAUGCAUGGCGGGACUUGCGUCGUGGCGUGGAGAAGGGACAUGAGGAUCACCCAUGUGGAGA
[3]
  apparent Kd: 73 nM
[4]
  apparent Kd: 63.1 nM

## GUGCAAUGAGGAUAUACGUAGGUGAAAAUCUGUGUGCUCCUACAUGAGGAUCACCCAUGUAGAAGGCAUGUCAC
[3]
  apparent Kd: 17.1 nM
[4]
  apparent Kd: 28.2 nM

## GUGCACACUCGAGGAUAUCGGAGUUUUCUUCUUUGAGAAGGCGAUUCGUGCCGUGUUAUUUUGGACAUGAGGAUCACCCAUGUG
[1]
  apparent Kd: 66 nM
[2]
  apparent Kd: 36.8 nM

## GUGCCUAACUAGAAGGCAGUAUGCAAAGCAUUCUGAGGAUAUGGGUUCCGGAAACGGACAUGAGGAUCACCCAUGUGGCACAAA
[1]
  apparent Kd: 312 nM
[2]
  apparent Kd: 20.3 nM

## GUGCCUUGGGAGAAGGCCCAAUGCAAAGCAUCGGGAGGAUAUUCAUAUAAUAAAUAAACAUGAGGAUCACCCAUGUGGCACAAA
[1]
  apparent Kd: 447 nM
[2]
  apparent Kd: 33 nM

## GUGCCUUGGGAGAAGGCCGAUAGCAAAGCUAUCGGAGGAUAUUCAUACCGGAAACGGACAUGAGGAUCACCCAUGUGGCACAAA
[1]
  apparent Kd: 1280 nM
[2]
  apparent Kd: 51.7 nM

## GUGCGCGGCUAGGAUAUUGUGGGUUUUUGUCUGCGAGAAGGUGCCACAUGAGGAUCACCCAUGUGGUGUUGCUC
[3]
  apparent Kd: 24.1 nM
[4]
  apparent Kd: 30 nM

## GUGCGGAACCUAGGAUAUCCGACAUGGACAGGUGGUAAGUCUCCCACAUGAGGAUCACCCAUGUAGGAGAAGGAGGAUCACGGG
[3]
  apparent Kd: 6.84 nM
[4]
  apparent Kd: 7.39 nM

## GUGCGGUAGGAGAAGGACGGAGGCUUCUUUUCAUACAUGAGGAUCACCCAUGUAGGAUAUCCUACCUCACGCGGCCUCCUUCUG
[3]
  apparent Kd: 4.77 nM
[4]
  apparent Kd: 4.99 nM

## GUGCGGUGAGGAUAUACGUAGGUGAAAAUCUGUGUGUUCCUACAUGAGGAUCACCCAUGUAGAAGGCAUGUCAC
[3]
  apparent Kd: 53.5 nM
[4]
  apparent Kd: 143 nM

## GUGCGUGGCUAGGAUAUUGUGGAGUUUAGUCAGCGAGAAGGAGCCACAUGAGGAUCACCCAUGUGGUGUAGCUC
[3]
  apparent Kd: 17.2 nM
[4]
  apparent Kd: 94.5 nM

## GUGCUUUGGGAGAAGGCCGAUAGCAAAGCUAUCGGAGGAUAUUCAUACCGGAAACGGACAUGAGGAUCACCCAUGUGGCACAAA
[1]
  apparent Kd: 1430 nM
[2]
  apparent Kd: 44.5 nM

## GUGGACGUCGUAGGAUAUGUAGGAUAUUCCUACAUGAGGAUCACCCAUGUUUACAUGGAAGAAGGACAGAAGGACGAUGUCCAG
[1]
  apparent Kd: 992 nM
[2]
  apparent Kd: 16.2 nM

## GUGGAGUACGUAGGAUAUGUAGGAUAUUCCUACAUGAGGAUCACCCAUGUUGACAUGGAGGAAGGACAGAAGGACGUGCUCCAG
[1]
  apparent Kd: 265 nM
[2]
  apparent Kd: 256 nM

## GUGGCACAUGAGGAUCACCCAUGUCAGGAUAUCGCGUGGUUUUUUUCGGCCGCGCGCGCGAGAAGGGACGUCUU
[3]
  apparent Kd: 31.1 nM
[4]
  apparent Kd: 29.1 nM

## GUGGCAUGAGGAUAUCGAGGUUAGUACAUGAGGAUCACCCAUGUUAUCCAGGUGUCGGUUCGAGAAGGCAUGGCAC
[3]
  apparent Kd: 326 nM
[4]
  apparent Kd: 302 nM

## GUGGCUAGUGCAGGAUAUCGGCGCGUGUAGUGUCGAGAAGGGCACAUGAGGAUCACCCAUGUGAUCAAUCACUGCUAAGGCCGC
[3]
  apparent Kd: 5.12 nM
[4]
  apparent Kd: 5.38 nM

## GUGGUACAUGAGGAUCACCCAUGUUAGGAUAUCGCGUGAGGUAAAACUUACACACACACGAGAAGGGACGUCUU
[3]
  apparent Kd: 45.9 nM
[4]
  apparent Kd: 41 nM

## GUGGUACAUGAGGAUCACCCAUGUUAGGAUAUCGCGUGAGGUUUUACUUCCGCACGCGCGAGAAGGGACGUCUU
[3]
  apparent Kd: 36.2 nM
[4]
  apparent Kd: 29.5 nM

## GUGGUCAGACAUGAGGAUCACCCAUGUGGAAUAAAUAACGGACAGGAUAUAGAAUAUAGGAUAUACUAGAAGGGUUGAUUGGUG
[1]
  apparent Kd: 55.7 nM
[2]
  apparent Kd: 57.3 nM

## GUGGUCAGACAUGAGGAUCACCCAUGUGGAAUAAAUAAGGAUUAGGAUAUGGAAUAUAGGAUAUACCAGAAGGAAUGGUUGGUG
[1]
  apparent Kd: 97.8 nM
[2]
  apparent Kd: 103 nM

## GUGUACAGAGGAUAUACAGGAGCAUGGAAACAUGCAACUUCACAUGAGGAUCACCCAUGUAGAAGGCUGUACAC
[3]
  apparent Kd: 16 nM
[4]
  apparent Kd: 47.9 nM

## GUGUACAGAGGAUAUACAUGAGCAUGGAAACAUGCAUCCUCACAUGAGGAUCACCCAUGUAGAAGGCUGUACAC
[3]
  apparent Kd: 26.6 nM
[4]
  apparent Kd: 31.6 nM

## GUGUACCGAGGAUAUGCUGGAAUCUAGCGAAGCUAGGUUCCACAUGAGGAUCACCCAUGUAGAAGGUGGUACAC
[3]
  apparent Kd: 79.9 nM
[4]
  apparent Kd: 25.7 nM

## GUGUAGACAGGAUAUGCUUUGAGCAUAUGAGAGUAUGCUCGACAUGAGGAUCACCCAUGUAGAAGGGUCUACAC
[3]
  apparent Kd: 12.1 nM
[4]
  apparent Kd: 12.9 nM

## GUGUAGAUAGGAUAUGCGUGAGUCUAGCGAAGCUAGAUUCUACAUGAGGAUCACCCAUGUAGAAGGGUCUACAC
[3]
  apparent Kd: 17.2 nM
[4]
  apparent Kd: 18.5 nM

## GUGUAGAUAGGAUAUGCUGGAAUCUAGCGAAGCUAGGUUCCACAUGAGGAUCACCCAUGUAGAAGGGUCUACAC
[3]
  apparent Kd: 200 nM
[4]
  apparent Kd: 54 nM

## GUGUAGUCAGGAUAUACAGAGGAAGAUAAUACAAUAUAAGUACAUGAGGAUCACCCAUGUAGAAGGGACAGUGU
[3]
  apparent Kd: 30.8 nM
[4]
  apparent Kd: 32.4 nM

## GUGUAGUCAGGAUAUACAUAGGAAGAGAAGAGAAGAUAAGCACAUGAGGAUCACCCAUGUAGAAGGGACAGUGU
[3]
  apparent Kd: 65.1 nM
[4]
  apparent Kd: 70.7 nM

## GUUAAACAUGAGGAUCACCCAUGUCAAUGUAGUCGAGGAUAUGGGCAGCUAUGAGGCGUACUAGAAGGCGAAGAGU
[1]
  apparent Kd: 361 nM
[2]
  apparent Kd: 178 nM

## GUUAUUGACAAGAAGGCAAACAUGAGGAUCACCCAUGUUCUACAUGUAUAUUGAGGAUAUUGCCAAUACAUGAGGAUCACCCAG
[3]
  apparent Kd: 45 nM
[4]
  apparent Kd: 53.3 nM

## GUUCAACAUGAGGAUCACCCAUGUAGAAGGCGCUCCGACAUUUUGUAGAACGAGGUGGGUGCGGGCGAGGAUAUACGUGGCGCU
[3]
  apparent Kd: 48.4 nM
[4]
  apparent Kd: 89.6 nM

## GUUGACAGCACAGGAUAUGCGCAGUCUAUAUCACAUGAGGAUCACCCAUGUCGGCAACAGACCGAGCAGAAGGGUGCGAGUGUG
[1]
  apparent Kd: 235 nM
[2]
  apparent Kd: 39.7 nM

## GUUGCAAAUGAGAAGGCGAUCAUGAAACAUGAUCGAGGAUAUCAUGUUUACAUGAGGAUCACCCAUGUAUGGGUAUAUUGCAGC
[1]
  apparent Kd: 402 nM
[2]
  apparent Kd: 22.2 nM

## GUUGCACAAGUUAACAUGAGGAUCACCCAUGUCAAAAGACAUGAGGAUAUGGAGCUGAAGAUUAUCCAGAAGGCAUAAUGCUAA
[1]
  apparent Kd: 460 nM
[2]
  apparent Kd: 158 nM

## GUUUACCGAGGAUAUACAUGAGGAUCACCCAUGUUCCUAACAAACGUCGGUUCAGCGUGUAGAAGGCGGACCUA
[3]
  apparent Kd: 17.9 nM
[4]
  apparent Kd: 28.4 nM

## GUUUACGUAGAAGGAUAUACAUUUGACAUCCUGAUGCACGCAAUACUCACAUGAGGAUCACCCAUGUAGAAGGUCUGCGAAAGA
[3]
  apparent Kd: 15.5 nM
[4]
  apparent Kd: 24.8 nM

## GUUUCACAUGAGGAUCACCCAUGUGAGGAUAUAGAUUUUUUAGUAAUAAUUGUUGGAUUUAGAAGGCGCGUGAU
[3]
  apparent Kd: 22 nM
[4]
  apparent Kd: 21.5 nM

## GUUUCACAUGAGGAUCACCCAUGUGAGGAUAUGGAUUUGUUAACCGUAGUUAAUAGAUCCAGAAGGCGCGUGAU
[3]
  apparent Kd: 62.4 nM
[4]
  apparent Kd: 68.2 nM

## GUUUCGGGAGGAUAUGCGUGGAUUAUUCUCGUAUGUUGUUUACAUGAGGAUCACCCAUGUAGAAGGUCUGGAGC
[3]
  apparent Kd: 193 nM
[4]
  apparent Kd: 300 nM

## GUUUCUAUAUGUUUUAUUUAACAGUCAGAAGGUGAUAAUACGACAUGAGGAUCACCCAUGUAAUUCAAGGAUAUGAUAUUAAUC
[1]
  apparent Kd: 62.7 nM
[2]
  apparent Kd: 27.7 nM

## GUUUGUUAUUAGAAGGUGCCAGCGAGAGCUGCACAUGAGGAUCACCCAUGUUGUCGGUGACGACGCAAGGAUAUGGUGGUGGAU
[1]
  apparent Kd: 715 nM
[2]
  apparent Kd: 169 nM

## GUUUUCGCAGGAUAUUAGAGUUUUUACAUGAGGAUCACCCAUGUUAAUUGGGUUAAUGUCUAAGAAGGGCGAUGUA
[3]
  apparent Kd: 67.6 nM
[4]
  apparent Kd: 101 nM

## GUUUUUUUUAGUUCAUACUAUAAGAUAGAAGGUGAAAUAUAGACAUGAGGAUCACCCAUGUAAUUCAAGGAUAUGUAGUUACUC
[1]
  apparent Kd: 44.1 nM
[2]
  apparent Kd: 24.8 nM

## UAAAAGCGAGGAUAUACAUGAGGAUCACCCAUGUGAGGCGAAACGCCUCGGGCCAUCAGUAGAAGGUGCAAAAC
[3]
  apparent Kd: 109 nM
[4]
  apparent Kd: 84.8 nM

## UAAAAGGCAGGAUAUGCAGGUGACCCGACUCGCCGGGCUAAACAUGAGGAUCACCCAUGUAGAAGGGCCAAAAG
[3]
  apparent Kd: 15.7 nM
[4]
  apparent Kd: 43.6 nM
